ChEMBL document CHEMBL1799983, “Anti-inflammatory and cytotoxic neoflavonoids and benzofurans from Pterocarpus santalinus” (J Nat Prod, 2011)
In brackets after ≈: the same amount, converted by molar mass.

How the values were obtained:
[1] = system: Neutrophil; assay: Ratio of LY294002 IC50 to compound IC50 for FMLP/CB-induced elastase release in human neutrophils; format: functional
[2] = Antiinflammatory activity in human neutrophils assessed as inhibition of FMLP/CB-induced superoxide anion generation; format: functional, cell-based; conditions: Neutrophil
Summary of the method: (§1)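 IC50 (concentration giving 50% inhibition) in human neutrophils, reported as mean ± SEM, n = 3–5. LY294002, a phosphatidylinositol-3-kinase inhibitor, served as the positive control for both superoxide anion generation and elastase release.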

[3] = Antiinflammatory activity in human neutrophils assessed as inhibition of FMLP/CB-induced elastase release; format: functional, cell-based; conditions: Neutrophil; summary of the method: as §1
[4] = system: MDA-MB-231; assay: Cytotoxicity against human MDA-MB-231 cells by MTT assay; format: functional, cell-based
Summary of the method: (§2)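 Fractions and isolates were screened against the cancer cell lines by a colorimetric MTT assay run to an established protocol, with doxorubicin as the positive control.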

[5] = system: MCF7; assay: Cytotoxicity against human MCF7 cells by MTT assay; format: functional, cell-based; summary of the method: as §2
[6] = system: HepG2; assay: Cytotoxicity against human HepG2 cells by MTT assay; format: functional, cell-based; summary of the method: as §2
[7] = Cytotoxicity against human Hep3B cells by MTT assay; format: functional, cell-based, Hep 3B2; summary of the method: as §2
[8] = system: Ca9-22; assay: Cytotoxicity against human Ca9-22 cells by MTT assay; format: functional, cell-based; summary of the method: as §2
[9] = Antiinflammatory activity in human neutrophils assessed as inhibition of FMLP/CB-induced elastase release at 10 ug/ml; format: functional, Neutrophil; conditions: for inhibition at 10 µg/mL: Homo sapiens, Neutrophil
Summary of the method: (§3)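 Percentage inhibition in human neutrophils, measured at 10 μg/mL test concentration and reported as mean ± SEM (n = 3–5). Significance was tested against the control value at p < 0.05, 0.01 and 0.001. LY294002 was the positive control.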

[10] = system: A549; assay: Cytotoxicity against human A549 cells by MTT assay; format: functional, cell-based; summary of the method: as §2
[11] = Antiinflammatory activity in human neutrophils assessed as inhibition of FMLP/CB-induced superoxide anion generation at 10 ug/ml; format: functional, Neutrophil; summary of the method: as §3
[12] = Homo sapiens, MDA-MB-231, read-out: IC50
[13] = Homo sapiens, MCF7, read-out: IC50
[14] = Homo sapiens, HepG2, read-out: IC50
[15] = Homo sapiens, Hep3B, read-out: IC50
[16] = Homo sapiens, Ca9-22, read-out: IC50
[17] = Homo sapiens, A549, read-out: IC50

Row | SMILES | IC50 [2] | IC50 [3] | IC50 [4, 12] | IC50 [5, 13] | IC50 [6, 14] | IC50 [7, 15] | IC50 [8, 16] | IC50 [10, 17] | also measured
1 | COC1=CC(=O)C2(C(C)C(O)c3ccc(OC)c(O)c3)OC2C1=O (stereo not drawn) [PTEROLINUS D] | 0.29 µg/mL (≈ 0.867 µM) | 1.06 µg/mL (≈ 3.17 µM) | 4.89 µg/mL (≈ 14.6 µM) | 3.31 µg/mL (≈ 9.9 µM) | 4.33 µg/mL (≈ 13 µM) | 2.08 µg/mL (≈ 6.22 µM) | – | – | Ratio IC50 [1]: 1.9
2 | COc1ccc(C(=O)c2cc(O)c(OC)cc2O)cc1O [MELANOXOIN] | – | 3.62 µg/mL (≈ 12.5 µM) | – | – | – | – | 0.46 µg/mL (≈ 1.58 µM) | – | –
3 | COc1cc(C2CCOc3cc(OC)c(O)cc32)ccc1O (stereo not drawn) [PTEROLINUS J] | 2.1 µg/mL (≈ 6.95 µM) | – | > 17.1 µg/mL | > 17.1 µg/mL | > 17.1 µg/mL | > 17.1 µg/mL | > 17.1 µg/mL | > 17.1 µg/mL | inhibition at 10 µg/mL [9]: 16.6%
4 | C=C[C@H](C1=CC(=O)C(OC)=CC1=O)c1ccc(OC)c(O)c1 | 0.47 µg/mL (≈ 1.57 µM) | 1.44 µg/mL (≈ 4.8 µM) | 3.34 µg/mL (≈ 11.1 µM) | – | – | 2.39 µg/mL (≈ 7.96 µM) | – | – | –
5 | C=C[C@H](C1=CC(O)(CC(C)=O)C(OC)=CC1=O)c1ccc(OC)c(O)c1 (single isomer, unassigned) [PTEROLINUS HB] | – | – | 2.85 µg/mL (≈ 7.95 µM) | – | 3.65 µg/mL (≈ 10.2 µM) | – | – | – | inhibition at 10 µg/mL ([11]; Homo sapiens, Neutrophil): 29.4%; inhibition (INH) [9]: 19.53%
6 | O=c1cc(N2CCOCC2)oc2c(-c3ccccc3)cccc12 [LY-294002] | 1.18 µg/mL (≈ 3.84 µM) | 1.99 µg/mL (≈ 6.47 µM) | – | – | – | – | – | – | –
7 | COc1cc2oc(-c3ccc(O)cc3)c(C)c2cc1O [PTEROLINUS B] | 0.19 µg/mL (≈ 0.703 µM) | 47.8 µg/mL (≈ 177 µM) | – | 1.74 µg/mL (≈ 6.44 µM) | – | – | – | 2.34 µg/mL (≈ 8.66 µM) | –
8 | COc1ccc([C@H]2Oc3cc(OC)c(OC)cc3[C@@H]2C)cc1O [PTEROLINUS C] | 2.28 µg/mL (≈ 7.21 µM) | – | > 19.4 µg/mL | > 19.4 µg/mL | > 19.4 µg/mL | > 19.4 µg/mL | > 19.4 µg/mL | > 19.4 µg/mL | inhibition at 10 µg/mL [9]: 9.73%
9 | C=C[C@H](C1=CC(O)(CC(C)=O)C(OC)=CC1=O)c1ccc(OC)c(O)c1 (single isomer, unassigned; epimer 2) [PTEROLINUS HB] | – | – | – | – | – | – | – | 3.97 µg/mL (≈ 11.1 µM) | inhibition (INH) [11]: 34.15%; inhibition (INH) [9]: 2.84%
10 | COc1ccc(-c2cc(=O)oc3cc(OC)c(O)cc23)cc1O [MELANNEIN] | 3.18 µg/mL (≈ 10.1 µM) | – | > 17.1 µg/mL | > 17.1 µg/mL | > 17.1 µg/mL | > 17.1 µg/mL | > 17.1 µg/mL | > 17.1 µg/mL | inhibition at 10 µg/mL [9]: -1.53%
11 | COC1=CC(=O)C([C@@H](C)[C@@H](O)c2ccc(OC)c(O)c2)=CC1=O [PTEROLINUS E] | – | 2.13 µg/mL (≈ 6.69 µM) | 6.96 µg/mL (≈ 21.9 µM) | 6.96 µg/mL (≈ 21.9 µM) | 6.96 µg/mL (≈ 21.9 µM) | 6.96 µg/mL (≈ 21.9 µM) | 6.96 µg/mL (≈ 21.9 µM) | 6.96 µg/mL (≈ 21.9 µM) | –
12 | C=C[C@@H](c1ccc(OC)c(O)c1)c1cc(O)c(C(=O)OC)cc1O [PTEROLINUS F] | – | 3.22 µg/mL (≈ 9.75 µM) | 11.1 µg/mL (≈ 33.6 µM) | 11.1 µg/mL (≈ 33.6 µM) | 11.1 µg/mL (≈ 33.6 µM) | 11.1 µg/mL (≈ 33.6 µM) | 11.1 µg/mL (≈ 33.6 µM) | 11.1 µg/mL (≈ 33.6 µM) | –
13 | COc1ccc([C@H]2Oc3cc(OC)c(O)cc3[C@@H]2C)cc1O [MELANOXIN] | 0.69 µg/mL (≈ 2.28 µM) | – | 7.7 µg/mL (≈ 25.5 µM) | 7.7 µg/mL (≈ 25.5 µM) | 7.7 µg/mL (≈ 25.5 µM) | 7.7 µg/mL (≈ 25.5 µM) | 7.7 µg/mL (≈ 25.5 µM) | 7.7 µg/mL (≈ 25.5 µM) | inhibition at 10 µg/mL [9]: 33.3%
14 | COc1ccc(-c2c(C)oc3cc(OC)c(O)cc23)cc1O [PTEROLINUS A] | 0.33 µg/mL (≈ 1.1 µM) | 2.54 µg/mL (≈ 8.46 µM) | – | – | – | – | – | – | IC50 ([10]; a549): Not Active; IC50 ([8]; ca9-22): Not Active; IC50 ([4]; mda-mb-231): Not Active; IC50 ([5]; mcf7): Not Active; IC50 ([6]; hepg2): Not Active; IC50 ([7]; hep 3b2): Not Active
15 | COc1ccc(-c2oc3cc(OC)c(O)cc3c2C)cc1O [DEHYDROMELANOXIN] | 0.73 µg/mL (≈ 2.43 µM) | 3.69 µg/mL (≈ 12.3 µM) | – | – | – | – | – | – | IC50 ([10]; a549): Not Active; IC50 ([8]; ca9-22): Not Active; IC50 ([4]; mda-mb-231): Not Active; IC50 ([5]; mcf7): Not Active; IC50 ([6]; hepg2): Not Active; IC50 ([7]; hep 3b2): Not Active
